Screens deposited in PubChem BioAssay by several laboratories.
Mdm2 MdmX PPI: inhibitors of human Mdm2-MdmX association, primary screen, cell-based, luminescence, split luciferase, SaOS-2, uHTS | Protein Mdm4 (Homo sapiens) + E3 ubiquitin-protein ligase Mdm2 (Homo sapiens), … | actives 3% (n = 330,000) | inhibition, % at 8 µM | SaOS-2 split-luciferase Mdm2/MdmX complementation;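 active = inhibition of at least 50% at 8 µM in the primary screen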
Beta2AR agonist: beta2AR agonists driving receptor internalization, primary screen, cell-based, FAP fluorogen, flow cytometry | Beta-2 adrenergic receptor (Homo sapiens), P07550 | Am2.2-beta2AR cells | response, % (concentration not given with the values) | actives 0.43% (n = 340,000);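 active = response above a set limit, near 3 SD of response in nonfluorescent compounds, cut at about 42% in these data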
CHOP UPR activ: activators of apoptotic CHOP UPR arm, primary screen, cell-based, CHO-CHOP luciferase reporter, luminescence, uHTS | UPR activation; percent of tunicamycin response over DMSO baseline | activation, % at 10 µM | actives 0.34% (n = 330,000) | AID 449763, 2010;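 active = at 10 µM dose, activation of 40% or more, normalized to positive control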
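System: CHO-CHOP luciferase reporter cell line | Buffer or medium: F12 medium containing 10% fetal bovine serum | Doses: One dose, 10 µM in 0.5% DMSO | Times: 6 h compound exposure at 37 °C after overnight seeding | Signal: Luciferase luminescence | Read-out: % activation vs tunicamycin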
XBP1 UPR activ: activators of adaptive XBP1 UPR arm, primary screen, cell-based, CHO-XBP1 luciferase reporter, luminescence, uHTS; IRE1-XBP1 UPR activation; percent of tunicamycin response, DMSO as zero; activation, % at 20 µM; actives 0.33% (n = 330,000);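 active = versus positive control, 20 µM dose yields 30% or more activation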
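Assay system: IRE1-XBP1 luciferase reporter CHO line. Input: 1000 cells/well. Buffer or medium: F12 with 10% serum. Doses: 20 µM, 1% DMSO. Times: overnight seeding at 37 °C, 6 h compound treatment at 37 °C. Technique: Steady-Glo luciferase glow luminescence, 10 min after reagent addition.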
Dynein cargo inh: inhibitors of GR-EGFP nuclear translocation, primary screen, dynein cargo transport inhibitor project, imaging, high-content, 3617.4 mouse cells | test concentration mostly 20 µM; stimulated with dexamethasone, 1 µM; active compounds read low | z-score, hits read low | actives 0.47% (n = 220,000) | AID 1381, 2008;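 active = plate z-score of nuclear minus cytoplasmic receptor signal below a set negative limit, without overly bright fluorescence or cell loss, cut at about -3.5 in these data, passing the limit was not always enough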;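 note: z-score of nuclear minus cytoplasmic ring GR-EGFP intensity difference per well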
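Buffer or medium: tetracycline-free induction medium containing charcoal-stripped FBS / Reagent: dexamethasone agonist, 1.0 µM final, for 30 min / Technique: automated 10x imaging of fixed Hoechst-stained cells / Times: induction 48 h, compound 1 h, agonist 30 min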
Mdm2 ligase inh: MDM2-luciferase reporter signal enhancers, primary screen, MDM2 E3 ligase inhibitor project, cell-based, luminescence, 1536-well. cell-based MDM2 ubiquitination luciferase reporter, 2 h; 0 = plate control, 100 = twice control, blank-subtracted. signal enhancement, % at 5 µM. actives 0.11% (n = 210,000). AID 1230, 2008;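 active = signal enhancement of 30% or more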;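 note: luminescence tracks abundance of the self-degrading MDM2-luciferase fusion protein; higher signal means inhibition of MDM2 E3 ligase activity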
Target sequence (Q00987 whole entry, looked up, the tested form may be a part): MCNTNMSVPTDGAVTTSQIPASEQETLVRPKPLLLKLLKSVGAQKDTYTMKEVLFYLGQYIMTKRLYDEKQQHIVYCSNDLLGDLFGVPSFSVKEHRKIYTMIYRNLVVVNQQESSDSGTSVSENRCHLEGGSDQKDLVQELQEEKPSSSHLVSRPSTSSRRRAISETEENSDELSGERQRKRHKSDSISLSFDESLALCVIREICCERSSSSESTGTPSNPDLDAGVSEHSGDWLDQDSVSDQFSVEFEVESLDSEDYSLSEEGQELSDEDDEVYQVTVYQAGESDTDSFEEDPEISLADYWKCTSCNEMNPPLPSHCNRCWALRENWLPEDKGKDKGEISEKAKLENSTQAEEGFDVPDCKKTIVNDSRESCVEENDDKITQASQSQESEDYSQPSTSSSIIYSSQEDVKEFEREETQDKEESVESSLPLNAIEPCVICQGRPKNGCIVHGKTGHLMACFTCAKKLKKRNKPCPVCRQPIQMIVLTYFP
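Material: Stable MDM2–luciferase fusion reporter cells | Amount: 2000 cells seeded into each well | Dosing: One concentration, 5 µM, with 0.2% DMSO | Incubation: 4 h cell settling then 2 h compound exposure, 37 °C | Measured by: Luciferase luminescence | Read-out basis: % enhancement relative to plate controls after blank subtraction | Benchmarks: Control and blank well means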
Mdm2-MdmX conf: Mdm2-MdmX complex disruptors, retested hits, confirmation, luminescence, single concentration; AID 489028, 2010; actives 55% (n = 10,000); Mdm2-MdmX binding, luminescent assay; shares compounds with Mdm2 MdmX PPI; inhibition, % at 8 µM; in the data active = inhibition above about 40%
Full FLuc ctr: full-length luciferase signal inhibition, confirmation, counter-screen for Mdm2/MdmX interaction inhibitor project, cell-based, single concentration, SaOS-2 | shares compounds with Mdm2 MdmX PPI | SaOS-2 full-length luciferase counterscreen, luminescence | inhibition, % at 8 µM | actives 77% (n = 6,200) | AID 504607, 2011;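 active = mean inhibition at 8 µM reaching about 37%, which flags the compound as non-specific, limit read from the data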;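 note: p53-null SaOS-2 cells with luciferase driven by a doxycycline-inducible promoter; compound on cells about two nights before reading with doxycycline added after day one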
A number is an active result; – = inactive; · = no result shown. Hits are enriched below; roughly 3.7% of the tested compounds scored in any of these assays.

SMILES	Mdm2 MdmX PPI	Beta2AR agonist	CHOP UPR activ	XBP1 UPR activ	Dynein cargo inh	Mdm2 ligase inh	Mdm2-MdmX conf	Full FLuc ctr
CCN(CC(=O)NC1CCS(=O)(=O)C1)S(=O)(=O)c1ccccc1Cl (stereo unspecified)	–	–	–	–	·	·	·	·
COc1cccc(CC(=O)OCC(=O)NCCc2ccc(F)cc2)c1	–	–	–	–	·	·	·	·
CC(CCc1ccccc1)NC(=O)COC(=O)c1cccnc1Cl (stereo unspecified)	–	–	–	–	·	·	·	·
c1ccc(CCn2c3ccccc3c3nnc(SCc4ccc5nonc5c4)nc32)cc1	91	–	–	–	–	–	63	44
COc1cc(OC)cc(C(=O)NNC(=S)NC2CC2)c1	–	–	–	–	–	–	·	·
FC(F)(F)c1ccc(C2[C@H]3CN(Cc4cccnc4)[C@H](c4ccccc4)C34CC2(c2cccnc2)C4)cc1 (stereo partly specified)	–	–	–	–	–	–	·	·
Cc1ccc2c(SCC(=O)NCc3ccco3)nc(-c3ccc(F)cc3)nc2c1	82	–	–	–	–	–	–	·
Cc1ccc(NC(=O)COc2ccccc2CNC(C)(C)CC(C)(C)C)cc1	90.3	–	–	–	–	–	53.0	58.7
O=C(Nc1ccc(OC(F)(F)F)cc1)Nc1cccnc1	–	–	–	–	–	–	·	·
O=C(Nc1ccc(NC(=O)c2ccc(Cl)cc2Cl)cc1)c1cccs1	72	–	–	–	·	·	–	·
COc1ccc(OCCN2C(=O)c3cccc(N)c3C2=O)cc1	–	–	–	–	·	·	·	·
O=[N+]([O-])c1ccc(S(=O)(=O)c2ccccc2)nc1	95	–	–	–	·	·	97	50
O=C(N/N=C1/CC2CCC1C2)c1cc2ccccc2cc1O (stereo unspecified)	52	–	–	–	·	·	41	83
CC1CCN(c2nc(CN3CCCCC3)nc3scc(-c4ccccc4)c23)CC1	57	–	–	–	–	–	–	·
Nc1ncc(Br)cc1S(=O)(=O)Nc1cc(C(F)(F)F)cc(C(F)(F)F)c1	79	–	–	–	·	·	–	56
Cc1nc2ccc([N+](=O)[O-])cc2c(=O)n1Cc1ccc([N+](=O)[O-])cc1	–	–	–	–	·	·	·	·
COc1ccccc1C(=O)Nc1ccccc1N1CCOCC1	–	–	–	–	–	–	·	·
CC1CCCCC1N(C)C1CCN(C(=O)CNC(=O)/C=C/c2cccc(Cl)c2)CC1 (stereo unspecified)	53	–	–	–	·	·	52	92
COc1ccccc1NC(=O)COC(=O)C1CC2CCCC(C1)C2=O (stereo unspecified)	–	–	–	–	·	·	·	·
CSc1cccc(NC(=O)C2CCCN(S(=O)(=O)c3cccs3)C2)c1 (stereo unspecified)	–	–	–	–	·	·	·	·
CCC(=O)Nc1cc(-c2nn(C)c(=O)c3ccccc23)ccc1OC	–	–	–	–	–	–	·	·
CC(C)C(=O)N1CCN(c2ccc(NC(=O)c3ccc4c(c3)OCCO4)cc2Cl)CC1	60	–	–	–	–	–	80	65
CCn1c(Oc2ccccc2C)nc2c1c(=O)n(C)c(=O)n2C	57	–	–	–	·	·	42	43
O=S(=O)(/C=C/c1ccccc1)Oc1ccccc1	75.8	–	–	–	–	–	50.5	77.8
O=C(COc1ccccc1Cl)NCCCNC(=O)c1ccco1	–	–	–	–	·	·	·	·
SMILES	Mdm2 MdmX PPI	Beta2AR agonist	CHOP UPR activ	XBP1 UPR activ	Dynein cargo inh	Mdm2 ligase inh	Mdm2-MdmX conf	Full FLuc ctr
Cc1noc(C)c1C(=O)NCCc1c(C)[nH]c2ccccc12	–	–	–	–	·	·	·	·
O=C(NCCc1ccccc1)C(=O)NCC1OCCCN1S(=O)(=O)c1cccs1 (stereo unspecified)	–	–	–	–	·	·	·	·
COc1ccc(Cl)cc1-c1nc(-c2ccc(NC(=O)c3ccncc3)cc2)no1	–	–	–	–	–	·	·	·
Cn1cc(S(=O)(=O)N2CCOCC2)cc1C(=O)Nc1cccc(Cl)c1	–	–	–	–	·	·	·	·
Oc1c(C(Nc2cccc(C(F)(F)F)c2)c2ccncc2)ccc2cccnc12 (stereo unspecified)	61	–	–	–	–	–	49	–
COc1cc2c(cc1C1NC(=S)NC(C)=C1C(N)=O)CCCC2 (stereo unspecified)	66	–	–	–	–	–	–	86
COc1ccccc1C(NC(C)=O)c1cc(Cl)c2cccnc2c1O (stereo unspecified)	67	–	–	–	·	·	61	–
O=C(CCS(=O)(=O)c1ccccc1)Nc1nc(-c2cccs2)cs1	97	–	–	–	–	·	47	51
CN1CCN(C(=O)CN(C)S(=O)(=O)c2cc(Cl)ccc2Cl)CC1	–	–	–	–	·	·	·	·
CCOC(=O)c1ccc(Nc2sc(C(=O)c3cccc([N+](=O)[O-])c3)c(N)c2C#N)cc1	75.0	–	–	–	–	–	74.2	44.4
CCOC(=O)c1cnc2c(-c3ccccc3)c(-c3ccccc3)nn2c1C	–	–	–	–	·	·	·	·
COc1ccc(S(N)(=O)=O)cc1C(=O)N(C)CC(=O)Nc1ccc(N2CCOCC2)cc1	–	–	–	–	·	·	·	·
COc1ccc(Cl)cc1C(=O)NC(=S)Nc1cc(-c2nc3ccccc3[nH]2)ccc1C	75.6	–	–	–	–	–	–	·
O=C(Nc1ccc(N2CCOCC2)cc1)c1ccncc1	–	–	–	–	–	–	·	·
CN(C)c1ccc(C(=O)N/N=C/c2cc(Br)cc(Br)c2O)cc1	80.4	–	–	–	–	–	86.2	53.7
CN(Cc1ccc2nonc2c1)Cc1nc(CC2CC2)no1	–	–	–	–	–	–	·	·
